Assay results of several laboratories.
Organism: Mycolicibacterium smegmatis
Read-out: microbial growth

Structure (SMILES)	method	strain	time	MIC
NNC(=O)c1ccncc1	agar dilution	–	–	12.5 µg/mL
NC[C@H]1O[C@@H](O[C@@H]([C@H](NCCCC(=O)NCc2ccc(N3CCC(Oc4ccc(OC(F)(F)F)cc4)CC3)cc2)C(N)=O)[C@H]2O[C@@H](n3ccc(=O)[nH]c3=O)C(O)C2O)[C@H](O)[C@@H]1O (stereo partly drawn)	–	ATCC607	–	0.2 µg/mL
CC(C)=CCC/C(C)=C/CNCCOc1ccccc1	–	–	–	12 µg/mL
C/C(=N\NC(=N)N)c1cccc(/C(C)=N/NC(=N)N)c1	–	MC2155	–	15.6 to 31.3 µM
CNC(C)C1CCC(N)C(OC2C(N)CC(N)C(OC3OCC(C)(O)C(NC)C3O)C2O)O1 (stereo not drawn)	broth dilution	–	72 h	1 µg/mL
CC(C)=CCC/C(C)=C/COCCNC1C2CC3CC(C2)CC1C3 (stereo not drawn)	–	–	–	6.2 µg/mL
CC(C)CC=CC=CC(=O)NC(CC(N)=O)C(=O)NC1C(=O)NC(c2ccc(O)cc2)C(=O)NC(CCCN)C(=O)NC(C(C)O)C(=O)NC(c2ccc(O)cc2)C(=O)NC(c2ccc(O)cc2)C(=O)NC(C(C)O)C(=O)NC(Cc2ccccc2)C(=O)NC(CCCN)C(=O)NC(c2ccc(OC3OC(CO)C(O)C(O)C3OC3OC(CO)C(O)C(O)C3O)cc2)C(=O)NC(C(C)O)C(=O)NC(c2ccc(O)cc2)C(=O)NCC(=O)NC(CC(C)C)C(=O)NC(C)C(=O)NC(c2ccc(O)c(Cl)c2)C(=O)OC1C(N)=O (stereo not drawn)	resazurin	ATCC607	72 h	3.25 µg/mL
CO[C@H]1/C=C/O[C@@]2(C)Oc3c(C)c(O)c4c(O)c(c(/C=N/N5CCN(C)CC5)c(O)c4c3C2=O)NC(=O)/C(C)=C\C=C\[C@H](C)[C@H](O)[C@@H](C)[C@@H](O)[C@@H](C)[C@H](OC(C)=O)[C@@H]1C	broth dilution	ATCC607	–	> 200 µg/mL
COc1nc2ccc(Br)cc2cc1[C@@H](c1ccccc1)[C@@](O)(CCN(C)C)c1cccc2ccccc12	–	–	–	0.03 µg/mL
CC1(C)S[C@@H]2[C@H](NC(=O)[C@H](N)c3ccccc3)C(=O)N2[C@H]1C(=O)O	resazurin	MC^2155	24 h	50 µg/mL
CC(C)=CCC/C(C)=C/C[N+](C)(C)CCOC1C2CC3CC(C2)CC1C3.[I-] (stereo not drawn)	–	–	–	12 µg/mL
O=C(Nc1ccccc1)Nc1ncc([N+](=O)[O-])s1	agar dilution	MC^2155	–	> 100 µM
COC1C(C(OC2OC(C(=O)NC3CCCCNC3=O)=CC(O)C2O)C(N)=O)OC(n2ccc(=O)[nH]c2=O)C1OC (stereo not drawn)	broth dilution	ATCC607	–	> 200 µg/mL
CC[C@@H](CO)NCCN[C@@H](CC)CO	resazurin	ATCC607	72 h	0.39 µg/mL
CC(C)=CCC/C(C)=C/COCC(=O)NC1C2CC3CC(C2)CC1C3 (stereo not drawn)	–	–	–	25 µg/mL
CO[C@H]1/C=C/O[C@@]2(C)Oc3c(C)c(O)c4c(O)c(c(/C=N/N5CCN(C)CC5)c(O)c4c3C2=O)NC(=O)/C(C)=C\C=C\[C@H](C)[C@H](O)[C@@H](C)[C@@H](O)[C@@H](C)[C@H](OC(C)=O)[C@@H]1C	broth dilution	–	–	162 µM
CC(C)=CCC/C(C)=C/CNCCOc1cccc2ccccc12	–	–	–	12 µg/mL
O=C(Nc1ccc2c(c1)OC(F)(F)O2)Nc1ccc(Cl)c(C(F)(F)F)c1	–	MC2155	–	6 µM
